# According to ChEMBL document CHEMBL3351249, “Potent cholesteryl ester transfer protein inhibitors of reduced lipophilicity: 1,1'-spiro-substituted hexahydrofuroquinoline derivatives” (J Med Chem, 2014):
# pIC50: −log10 of the molar value.
# Experiments:
# [1] = target: T1, Cholesteryl ester transfer protein (Homo sapiens, UniProt P11597); assay: Inhibition of human recombinant CETP by fluorescence transfer assay
# T1 sequence (P11597 whole entry): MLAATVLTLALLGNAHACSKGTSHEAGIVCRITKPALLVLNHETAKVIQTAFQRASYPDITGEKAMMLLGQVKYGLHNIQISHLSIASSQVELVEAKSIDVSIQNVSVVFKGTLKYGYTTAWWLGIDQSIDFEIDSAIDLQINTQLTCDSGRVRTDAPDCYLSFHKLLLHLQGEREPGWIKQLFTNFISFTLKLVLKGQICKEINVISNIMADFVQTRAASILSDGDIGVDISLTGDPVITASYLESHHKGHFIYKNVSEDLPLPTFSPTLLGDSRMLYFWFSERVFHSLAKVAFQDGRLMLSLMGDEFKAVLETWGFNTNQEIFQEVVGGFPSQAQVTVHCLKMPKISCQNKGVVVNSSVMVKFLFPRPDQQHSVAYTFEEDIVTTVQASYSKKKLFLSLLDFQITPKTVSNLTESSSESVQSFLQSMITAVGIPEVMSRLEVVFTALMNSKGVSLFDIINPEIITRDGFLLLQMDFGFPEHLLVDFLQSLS
# Plasma [2] = assay: Drug concentration in plasma of hemizygous human CETP transgenic mouse at 10 mg/kg, po dosed for 5 consecutive days measured on day 3 after cessation of drug treatment; assay type: ADME, organism-based; set-up: dose 10 mg/kg, route oral; conditions: in vivo
# Summary of the method: (§1)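 Male hCETP transgenic mice given oral doses for 5 days in 0.5% hydroxyethylcellulose. Tissues and plasma collected at day 3 and day 21 after the last dose. Fat diluted 6:1 with acetonitrile and homogenized. Analysis by LC/MS/MS on a C18 column with QCs at 4.0−1000 nM, accepted within 30% of target.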
# Muscle tissue [3] = assay: Drug concentration in muscle of hemizygous human CETP transgenic mouse at 10 mg/kg, po dosed for 5 consecutive days measured on day 3 after cessation of drug treatment; assay type: ADME, organism-based; set-up: dose 10 mg/kg, route oral; conditions: in vivo; summary of the method: as §1
# [4] = Terminal elimination half life in healthy human administered as single oral dose; assay type: ADME, organism-based; conditions: in vivo, read-out: beta t1/2 (converted)
# Mus musculus = assay: Increase in HDL-cholesterol in hemizygous human CETP transgenic mouse at 10 mg/kg, po dosed for 5 consecutive days; assay type: functional
# Summary of the method: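 Male hemizygous hCETP or hCETP/hApoB100 transgenic mice, 26−30 weeks, chow-fed. Compound suspended in 0.5% aqueous hydroxyethylcellulose, oral gavage each morning for 5 or 14 days. EDTA blood taken 7 h post-dose (fed for 5-day, after 4 h fast for 14-day) from vena facialis under isoflurane. HDL/LDL cholesterol measured on Cobas Integra 400 Plus. Mean ± SEM, one-way ANOVA with Bonferroni.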
# Muscle tissue [5] = assay: Drug concentration in muscle of hemizygous human CETP transgenic mouse at 10 mg/kg, po dosed for 5 consecutive days measured on day 21 after cessation of drug treatment; assay type: ADME, organism-based; set-up: dose 10 mg/kg, route oral; conditions: in vivo; summary of the method: as §1
# [6] = Drug concentration in adipose fat of hemizygous human CETP transgenic mouse at 10 mg/kg, po dosed for 5 consecutive days measured on day 3 after cessation of drug treatment; assay type: ADME, organism-based, Adipose tissue; set-up: dose 10 mg/kg, route oral; conditions: in vivo; summary of the method: as §1
# [7] = Drug concentration in testes of hemizygous human CETP transgenic mouse at 10 mg/kg, po dosed for 5 consecutive days measured on day 3 after cessation of drug treatment; assay type: ADME, organism-based, Testis; set-up: dose 10 mg/kg, route oral; conditions: in vivo; summary of the method: as §1
# Kidney [8] = assay: Drug concentration in kidney of hemizygous human CETP transgenic mouse at 10 mg/kg, po dosed for 5 consecutive days measured on day 21 after cessation of drug treatment; assay type: ADME, organism-based; set-up: dose 10 mg/kg, route oral; conditions: in vivo; summary of the method: as §1
# Plasma [9] = assay: Plasma concentration in hemizygous human CETP transgenic mouse at 10 mg/kg, po dosed for 5 consecutive days measured on day 5 and day 7 post dose; assay type: ADME, organism-based; set-up: dose 10 mg/kg, route oral; conditions: in vivo
# [10] = Drug concentration in testes of hemizygous human CETP transgenic mouse at 10 mg/kg, po dosed for 5 consecutive days measured on day 21 after cessation of drug treatment; assay type: ADME, organism-based, Testis; set-up: dose 10 mg/kg, route oral; conditions: in vivo; summary of the method: as §1
# Kidney [11] = assay: Drug concentration in kidney of hemizygous human CETP transgenic mouse at 10 mg/kg, po dosed for 5 consecutive days measured on day 3 after cessation of drug treatment; assay type: ADME, organism-based; set-up: dose 10 mg/kg, route oral; conditions: in vivo; summary of the method: as §1
# [12] = Drug concentration in adipose fat of hemizygous human CETP transgenic mouse at 10 mg/kg, po dosed for 5 consecutive days measured on day 21 after cessation of drug treatment; assay type: ADME, organism-based, Adipose tissue; set-up: dose 10 mg/kg, route oral; conditions: in vivo; summary of the method: as §1
# Liver = assay: Drug concentration in liver of hemizygous human CETP transgenic mouse at 10 mg/kg, po dosed for 5 consecutive days measured on day 3 after cessation of drug treatment; assay type: ADME, organism-based; set-up: dose 10 mg/kg, route oral; conditions: in vivo; summary of the method: as §1
SMILES,pIC50 [1],Drug uptake (Plasma [2]),Drug uptake (Muscle tissue [3]),half-life [4] [h],Activity (Mus musculus) [%],Drug uptake (Muscle tissue [5]),Drug uptake [6],Drug uptake [7],Drug uptake (Kidney [8]),concentration (Plasma [9]) [nM],Drug uptake [10],Drug uptake (Kidney [11]),Drug uptake [12],Drug uptake (Liver)
CC(C)c1nc2c(c3c1[C@@H](c1ccc(C(F)(F)F)nc1)OC31CCCC1)[C@@H](O)CC(C)(C)C2,6.87,–,–,–,–,–,–,–,–,–,–,–,–,–
COc1cc(F)c(C(C)C)cc1-c1ccc(C(F)(F)F)cc1CN1C(=O)O[C@H](c2cc(C(F)(F)F)cc(C(F)(F)F)c2)[C@@H]1C [ANACETRAPIB],–,Active,Active,83,50.5,Active,Active,Active,Active,507,Active,Active,Active,Active
